Measurements: ChEMBL document CHEMBL1221177, “Secramine inhibits Cdc42-dependent functions in cells and Cdc42 activation in vitro” (Nat Chem Biol, 2006)
The source made the active and inactive calls. The rule behind the calls is not given here.

Experiments:
[1] = organism: Xenopus laevis; assay: Inhibition of actin polymerization in N-WASP VCA-stimulated Xenopus laevis egg extract at 10 uM after 1.5 mins by fluorescence assay
Procedure, shortened: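 Xenopus laevis egg extract added at 4 °C to vehicle or compound, followed by VCA polypeptide. Pyrene-actin polymerization then followed by fluorescence in a cuvette at 21 °C.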

[2] = target: Cdc42 protein (Xenopus laevis) (UniProt Q9DDV6); assay: Inhibition of CDC42-mediated actin polymerization in PIP2-stimulated Xenopus laevis egg extract at 0.1 to 100 uM by fluorescence assay
[3] = target: T1, Cell division control protein 42 homolog (Homo sapiens, UniProt P60953); assay: Inhibition of nucleotide exchange activity of PIP2-stimulated Cdc42 at 25 uM by liquid scintillation counting
Target sequence in this assay (P60953 whole entry, looked up): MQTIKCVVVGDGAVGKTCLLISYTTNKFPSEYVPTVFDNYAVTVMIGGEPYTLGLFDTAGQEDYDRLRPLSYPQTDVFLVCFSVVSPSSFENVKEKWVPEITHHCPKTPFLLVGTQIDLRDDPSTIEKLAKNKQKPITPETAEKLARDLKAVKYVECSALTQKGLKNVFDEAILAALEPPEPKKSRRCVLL

[4] = target: T1, Cell division control protein 42 homolog; assay: Effect on GEF interaction with PIP2-stimulated Cdc42 at 25 uM by liquid scintillation counting
Target sequence in this assay (P60953 whole entry, looked up): as above

[5] = target: Cdc42 protein (Xenopus laevis) (UniProt Q9DDV6); assay: Inhibition of PIP2 liposome-stimulated Cdc42 activation in Xenopus laevis egg extract assessed as inhibition of association of Cdc42(GTPgammaS) with GST-PBD at 50 uM by Western blot analysis
Procedure, shortened: (§1)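 Xenopus egg extract (8 mg/ml) with 0.2 mM ATP and 10 µM latrunculin B at 4 °C, moved to 25 °C; compound or vehicle 5 min, then 20 µM GTPγS and 20 µM PIP2 liposomes (48:48:4) 10 min, then 2.5 µM GST-PBD 10 min. Lysis buffer plus glutathione-Sepharose, 45 min at 4 °C; bound Cdc42 by western blot.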

[6] = tested on: BSC-1; assay: Inhibition of VSVG-EGFP anterograde transport from endoplasmic reticulum to golgi complex of african green monkey BSC1 cells at 12.5 uM after 3 hrs by epifluorescence microscopy; format: functional, cell-based; details: Chlorocebus aethiops
Procedure, shortened: (§2)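 BS-C-1 monkey kidney cells expressing temperature-sensitive VSVG-EGFP, held at 40 °C to trap cargo in the ER, then shifted to 32 °C in 100 µg ml-1 cycloheximide. Compound or vehicle (1% DMSO) present during transport. Cells fixed 3 h after release and imaged by wide-field fluorescence. Surface versus perinuclear (beta-COP-costained Golgi) cargo scored. IC50 from dose-response curves, s.e.m. (n = 4).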

[7] = target: T1, Cell division control protein 42 homolog; assay: Effect on nucleotide binding activity of PIP2-stimulated Cdc42 at 25 uM by liquid scintillation counting
Target sequence in this assay (P60953 whole entry, looked up): as above

[8] = tested on: Lipid bilayer; assay: Binding affinity to phosphatidylinositol 4,5-bisphosphate liposome assessed as dynamin2-stimulated GTP hydrolysis at 250 uM by scintillation counting
Procedure, shortened: (§3)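 Truncated His-tagged human dynamin 2 (proline-rich domain, aa 736–866, deleted), expressed in BL21, mixed with PIP2 liposomes (65:32:3 PC:PI:PIP2, 0.1-µm extruded) and compound in 1% DMSO vehicle. 20 µM [γ-32P]GTP added in Tris pH 7.5/150 mM NaCl/2.5 mM MgCl2/DTT, 25 °C. After 20 min, charcoal-quenched aliquot centrifuged and released 32P-phosphate scintillation counted; s.e.m., n = 3.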

[9] = target: T1, Cell division control protein 42 homolog; assay: Effect on Cdc42-mediated cellular response in human U373MG cells assessed as reorientation of golgi complex 15 uM after 6 hrs by epifluorescence assay; format: cell-based; details: U-373MG ATCC
Procedure, shortened: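 Confluent U373MG human astrocytoma monolayer preincubated 1 h with 15 µM compound or vehicle, then scratched. At 0 and 6 h fixed, stained with Hoechst and anti-giantin; cells at wound edge with Golgi in the forward 120° sector facing scratch scored polarized. Epifluorescence; s.e.m., n = 3, >100 cells per condition.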
Target sequence in this assay (P60953 whole entry, looked up): as above

[10] = tested on: BSC-1; assay: Effect on transferrin endocytosis in african green monkey BSC1 cells at 12.5 uM after 2.5 hrs by epifluorescence microscopy; format: functional, cell-based; details: Chlorocebus aethiops
[11] = target: Cdc42 protein (Xenopus laevis) (UniProt Q9DDV6); assay: Inhibition of PIP2 liposome-stimulated Cdc42 activation in Xenopus laevis egg extract assessed as inhibition of association of Cdc42(GTPgammaS) with GST-PBD at 1 to 25 uM by Western blot analysis; procedure, shortened: as §1
[12] = target: T1, Cell division control protein 42 homolog; assay: Inhibition of GEF-independent nucleotide exchange activity of prenylated Cdc42 assessed as protein dissociation from […] complex at 100 uM after 3 mins in presence of 4 mM Mg2+ chelator EDTA
Target sequence in this assay (P60953 whole entry, looked up): as above

[13] = tested on: MDCK; assay: Decrease in NCAM-GFP transport from golgi complex of MDCK cells at 10 uM after 20 mins by fluorescence assay; format: functional, cell-based; details: Canis lupus familiaris
Procedure, shortened: (§4)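 Nonpolarized MDCK cells expressing NCAM-GFP or p75-GFP in 0.5% BSA; cargo held in Golgi at 20 °C for 30–60 min, then compound or vehicle for 20 min before shift to 32 °C. Perinuclear GFP normalized to total cell fluorescence, expressed as % of t = 0 Golgi signal; s.d., n = 2, 20 cells per condition.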

[14] = target: Cdc42 protein (Xenopus laevis, UniProt Q9DDV6); assay: Inhibition of CDC42-mediated actin polymerization in PIP2-stimulated Xenopus laevis egg extract after 6 mins by fluorescence assay
[15] = target: Cdc42 protein (Xenopus laevis) (UniProt Q9DDV6); assay: Inhibition of GST-PBD binding to Cdc42 in Xenopus laevis egg extract assessed as Cdc42(GTPgammasS) activation at 50 uM treated before addition of GST-PBD by Western blot analysis
[16] = target: T1, Cell division control protein 42 homolog; assay: Inhibition of Cdc42 binding to PIP2 liposomes at 100 uM after 10 mins
Procedure, shortened: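 Pure 0.5 µM prenylated Cdc42-RhoGDI1 complex, 1 µM RhoGDI1, 1 mM PIP2 liposomes, 100 µM compound or 2% DMSO in reaction buffer, 25 °C. After 10 min, spun 10 min at 200,000g; pellet dot-blotted with anti-Cdc42, quantified and normalized to vehicle; s.e.m., n = 4.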
Target sequence in this assay (P60953 whole entry, looked up): as above

[17] = target: Cdc42 protein (Xenopus laevis) (UniProt Q9DDV6); assay: Effect on GST-PBD binding to recombinant nonprenylated Cdc42 in PIP2 liposome-stimulated Xenopus laevis egg extract at 50 uM by Western blot analysis
Procedure, shortened: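 Xenopus egg extract treated 5 min with compound or vehicle, then 20 nM recombinant nonprenylated Cdc42 (GTPγS or GDP) 10 min, then GST-PBD 10 min. Pulled down on glutathione-Sepharose and Cdc42 detected by western blot; GST-PBD stained with Ponceau S as loading control.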

[18] = tested on: BSC-1; assay: Effect on transferrin translocation from golgi complex to endoplasmic reticulum of african green monkey BSC1 cells at 12.5 uM after 2.5 hrs by epifluorescence microscopy; format: functional, cell-based; details: Chlorocebus aethiops
[19] = target: Cdc42 protein (Xenopus laevis) (UniProt Q9DDV6); assay: Inhibition of GST-PBD binding to Cdc42 in Xenopus laevis egg extract assessed as Cdc42(GTPgammasS) activation at 50 uM treated after addition of GST-PBD by Western blot analysis
[20] = tested on: BSC-1; assay: Inhibition of VSVG-EGFP anterograde transport from endoplasmic reticulum to plasma membrane of african green monkey BSC1 cells after 3 hrs by epifluorescence microscopy; format: functional, cell-based; details: Chlorocebus aethiops, BSC-1, 3 h; procedure, shortened: as §2
[21] = tested on: MDCK; assay: Increase in p75-GFP transport from golgi complex of MDCK cells at 10 uM after 20 mins by fluorescence assay; format: functional, cell-based; details: Canis lupus familiaris; procedure, shortened: as §4
[22] = tested on: Lipid bilayer; assay: Binding affinity to phosphatidylinositol 4,5-bisphosphate liposome assessed as dynamin2-stimulated GTP hydrolysis at 25 uM by scintillation counting; procedure, shortened: as §3
[23] = target: Cell division control protein 42 homolog (Rattus norvegicus) (UniProt Q8CFN2); assay: Inhibition of Cdc42 binding to rat liver golgi membrane at 10 to 150 uM by Western blot analysis
Procedure, shortened: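 Bovine brain cytosol incubated with compound or 1% DMSO, then 20 µM GTPγS and 0.2 mg/ml rat liver Golgi membranes added. Membrane-bound Cdc42 and β-COP analyzed by western blot.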

[24] = target: T1, Cell division control protein 42 homolog; assay: Inhibition of GEF-independent nucleotide exchange activity of prenylated Cdc42 after 3 mins in presence of 4 mM Mg2+ chelator EDTA
Procedure, shortened: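 GDP/[35S]GTPγS exchange by 0.5 µM prenylated Cdc42-RhoGDI1 complex with 1 µM RhoGDI1 and 100 µM PIP2 liposomes, 4 mM EDTA replacing GEF, in Tris pH 7.5 reaction buffer at 25 °C. Started with 10 µM [35S]GTPγS; reactions sampled at 3 min, filtered on nitrocellulose and scintillation counted; s.e.m., n = 3.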
Target sequence in this assay (P60953 whole entry): as the sequence (P60953 whole entry, looked up) above

[25] = tested on: BSC-1; assay: Effect on perinuclear localization of trans-Golgi network in african green monkey BSC1 cells at 12.5 uM after 2.5 hrs by epifluorescence microscopy; format: functional, cell-based; details: Chlorocebus aethiops
[26] = tested on: Lipid bilayer; assay: Binding affinity to phosphatidylinositol 4,5-bisphosphate liposome at 50 uM by electron microscopy
Procedure, shortened: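 PIP2 liposomes (100 µM) incubated with compound or 1% DMSO, with 1% Triton X-100 as comparator. Samples in reaction buffer adsorbed on glow-discharged carbon grids, negatively stained with 1.2% uranyl acetate and imaged by EM at 80 kV.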

[27] = organism: Xenopus laevis; assay: Inhibition of actin polymerization in N-WASP VCA-stimulated Xenopus laevis egg extract at 20 uM after 1.5 mins by fluorescence assay
[28] = target: T1, Cell division control protein 42 homolog; assay: Inhibition of GEF-independent nucleotide exchange activity of nonprenylated Cdc42 at 100 uM after 10 mins in presence of 4 mM EDTA

Sequence of Cdc42 protein (Xenopus laevis) (Q9DDV6 as listed by the source): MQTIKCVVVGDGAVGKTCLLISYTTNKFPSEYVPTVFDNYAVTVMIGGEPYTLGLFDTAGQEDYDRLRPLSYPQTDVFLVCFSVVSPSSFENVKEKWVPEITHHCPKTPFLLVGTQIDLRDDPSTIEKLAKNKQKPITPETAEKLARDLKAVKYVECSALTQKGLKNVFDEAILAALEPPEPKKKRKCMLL
Sequence of Cdc42 protein (Q9DDV6 whole entry): as the sequence (Q9DDV6 as listed by the source) above
Sequence of Cell division control protein 42 homolog (Rattus norvegicus) (Q8CFN2 whole entry, looked up): as the sequence (P60953 whole entry, looked up) above

| SMILES | Activity [2] | inhibition [3] | Activity [4] | inhibition [6] | Activity [7] | inhibition [12] | IC50 [14] | IC50 [20] | IC50 [24] | also measured |
| --- | --- | --- | --- | --- | --- | --- | --- | --- | --- | --- |
| C/C1=C/C(=O)O[C@@H]2C[C@@H](CC[C@H](C)/C=C\CC1)O[C@@](O)([C@@H]1CSC(=O)N1)C2 |  |  |  |  |  |  |  |  |  | inhibition [1]: Active |
| COc1ccc(CS[C@@H]2C/C(=N/OCc3ccccc3)C[C@H]3Oc4c(Br)c(OCC5CC5)cc5c4[C@]32C[C@@H](CO)N(C(C)=O)C5)cc1 | inactive | inactive | inactive | inactive | inactive |  |  |  |  | inhibition [5]: inactive |
| NC[C@@H]1O[C@H](O[C@H]2[C@@H](O)[C@H](O[C@@H]3[C@@H](O)[C@H](N)C[C@H](N)[C@H]3O[C@H]3O[C@H](CN)[C@@H](O)[C@H](O)[C@H]3N)O[C@@H]2CO)[C@H](N)[C@@H](O)[C@@H]1O |  |  |  |  |  |  |  |  |  | Activity [8]: Active |
| COc1ccc(CS[C@@H]2C/C(=N/OCc3ccccc3)C[C@H]3Oc4c(Br)c(OCC5CC5)cc5c4[C@]32C[C@@H](CO)NC5)cc1 [SECRAMINE A] | Active | Active | inactive | inactive | inactive | inactive | 1 µM | 12 µM | 9 µM | Activity [9]: 45%; Activity [10]: inactive; inhibition [11]: Active; inhibition [13]: Active; inhibition [15]: Active; inhibition [16]: Active; Activity [17]: inactive; Activity [18]: inactive; inhibition [19]: inactive; inhibition [21]: Active; Activity [22]: inactive; inhibition [23]: Active; Activity [25]: inactive; Activity [26]: inactive; inhibition [27]: inactive; inhibition [28]: inactive |
| CO/N=C1\C[C@H]2Oc3c(Br)c(OCC4CC4)cc4c3[C@@]2(C[C@@H](CO)NC4)[C@H](SCc2ccc(OC)cc2)C1 [SECRAMINE B] | Active | Active | inactive | inactive | inactive | inactive | 3 µM | 12 µM | 7 µM |  |
